Values after ≈ are worked out from the molar mass of the structure shown. Residues, ends and D or L forms follow the SMILES beside them. *: point of attachment. X3 = Cc1cc2nc(-c3c(I)cc(C(=O)*)cc3I)[nH]c2cc1C; X4 = Cc1cc2nc(-c3ccc(C(=O)*)cc3)[nH]c2cc1C
What was measured:
Candida albicans [1] = assay: Antifungal activity against Candida albicans MUCC 29 after 48 hrs by disc diffusion method; format: functional
How it was run: (§1)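 Agar well diffusion on plates inoculated with spore suspension in normal saline from cultures on Sabouraud's broth. Wells punched and loaded with test samples or griseofulvin at 10 mg mL^-1, with DMSO as negative control. Incubated 48 h at 37 °C.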

Microsporum audouinii [2] = assay: Antifungal activity against Microsporum audouinii MUCC 545 after 48 hrs by disc diffusion method; format: functional; how it was run: as §1
Bacillus subtilis [3] = assay: Antibacterial activity against Bacillus subtilis NCIM 2063 after 18 hrs by tube dilution method; format: functional; details: NCIM 2063, 18 h
How it was run: (§2)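 Tube dilution MIC. Stock diluted in sterile broth to seven concentrations from 200 to 3.1 […]. Each tube inoculated with one loopful of test bacterium and incubated 18 h at 37 °C. MIC read from presence or absence of growth.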

[4] = Anthelmintic activity against Megascoplex konkanensis ICARBC 211 assessed as mean paralyzing time; format: functional
How it was run: (§3)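 Earthworms exposed to test suspensions at 2 mg mL^-1 (0.2% w/v), made by triturating compound with Tween 80 (0.5%) and distilled water, then mechanically stirred 30 min. Mebendazole suspension prepared alike as reference. Paralysis and death times recorded; death confirmed by no movement in 50 °C water. Means from triplicate sets.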

Microsporum audouinii [5] = assay: Antifungal activity against Microsporum audouinii MUCC 545 after 48 hrs by tube dilution method; format: functional
How it was run: (§4)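 Tube dilution MIC as for bacteria (seven concentrations, 200–3.1 […]), with DMSO in place of DMF. Tubes inoculated with fungal culture and incubated 48 h at 37 °C. MIC read from presence or absence of growth.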

Escherichia coli [6] = assay: Antibacterial activity against Escherichia coli NCIM 2065 after 18 hrs by tube dilution method; format: functional; details: NCIM 2065, 18 h
Eudrilus [7] = assay: Anthelmintic activity against Eudrilus sp. assessed as mean death time; format: functional
How it was run: (§5)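 Earthworms exposed to test suspensions at 2 mg mL−1, prepared by triturating compound with Tween 80 (0.5%) and distilled water, stirring 30 min, then diluting to 0.2% w/v. Mebendazole suspension was made the same way. Death was confirmed by moving worms into 50 °C warm water and looking for movement. Mean death time (min) taken from triplicate sets.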

Pontoscolex corethrurus [8] = assay: Anthelmintic activity against Pontoscolex corethrurus ICARBC 408 assessed as mean death time; format: functional; how it was run: as §5
Pontoscolex corethrurus [9] = assay: Anthelmintic activity against Pontoscolex corethrurus ICARBC 408 assessed as mean paralyzing time; format: functional; how it was run: as §3
Eudrilus [10] = assay: Anthelmintic activity against Eudrilus sp. assessed as mean paralyzing time; format: functional; how it was run: as §3
Escherichia coli [11] = assay: Antibacterial activity against Escherichia coli NCIM 2065 after 18 hrs by disc diffusion method; format: functional
How it was run: (§6)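 Modified Kirby-Bauer disc diffusion. Plates inoculated with spore suspension (about 6 × 10⁴ spores mL^-1). Sterile 6 mm paper discs carried test samples at 10 mg mL^-1; ciprofloxacin disc as reference, DMF disc as negative control. Plates held 18 h at 37 °C. Inhibition zone diameters (mm) averaged over triplicate sets.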

Staphylococcus aureus [12] = assay: Antibacterial activity against Staphylococcus aureus NCIM 2079 after 18 hrs by tube dilution method; format: functional; details: NCIM 2079, 18 h; how it was run: as §2
Trichophyton benhamiae [13] = assay: Antifungal activity against Trichophyton mentagrophytes MUCC 665 after 48 hrs by tube dilution method; format: functional, Arthroderma benhamiae; how it was run: as §4
Pseudomonas aeruginosa [14] = assay: Antibacterial activity against Pseudomonas aeruginosa NCIM 2034 after 18 hrs by tube dilution method; format: functional; details: NCIM 2034, 18 h; how it was run: as §2
Pseudomonas aeruginosa [15] = assay: Antibacterial activity against Pseudomonas aeruginosa NCIM 2034 after 18 hrs by disc diffusion method; format: functional; how it was run: as §6
Staphylococcus aureus [16] = assay: Antibacterial activity against Staphylococcus aureus NCIM 2079 after 18 hrs by disc diffusion method; format: functional; how it was run: as §6
Candida albicans [17] = assay: Antifungal activity against Candida albicans MUCC 29 after 48 hrs by tube dilution method; format: functional; how it was run: as §4
Aspergillus niger = assay: Antifungal activity against Aspergillus niger MUCC 177 after 48 hrs by disc diffusion method; format: functional; how it was run: as §1
[18] = Anthelmintic activity against Megascoplex konkanensis ICARBC 211 assessed as mean death time; format: functional; how it was run: as §3
Bacillus subtilis [19] = assay: Antibacterial activity against Bacillus subtilis NCIM 2063 after 18 hrs by disc diffusion method; format: functional; how it was run: as §6
Trichophyton benhamiae [20] = assay: Antifungal activity against Trichophyton mentagrophytes MUCC 665 after 48 hrs by disc diffusion method; format: functional, Arthroderma benhamiae; how it was run: as §1

| SMILES | inhibition zone (IZ) (Candida albicans [1]) [mm] | inhibition zone (IZ) (Microsporum audouinii [2]) [mm] | MIC (Bacillus subtilis [3]) [µg/mL] | TIME [4] [h] | MIC (Microsporum audouinii [5]) [µg/mL] | MIC (Escherichia coli [6]) [µg/mL] | Time (Eudrilus [7]) [min] | Time (Pontoscolex corethrurus [8]) [min] | Time (Pontoscolex corethrurus [9]) [min] | Time (Eudrilus [10]) [min] | inhibition zone (IZ) (Escherichia coli [11]) [mm] | MIC (Staphylococcus aureus [12]) [µg/mL] | MIC (Trichophyton benhamiae [13]) [µg/mL] | MIC (Pseudomonas aeruginosa [14]) [µg/mL] | inhibition zone (IZ) (Pseudomonas aeruginosa [15]) [mm] | inhibition zone (IZ) (Staphylococcus aureus [16]) [mm] | MIC (Candida albicans [17]) [µg/mL] | inhibition zone (IZ) (Aspergillus niger) [mm] | TIME [18] [h] | inhibition zone (IZ) (Bacillus subtilis [19]) [mm] | also measured |
| --- | --- | --- | --- | --- | --- | --- | --- | --- | --- | --- | --- | --- | --- | --- | --- | --- | --- | --- | --- | --- | --- |
| CC[C@H](C)[C@H](NC(=O)CNC(=O)c1cc(I)c(-c2nc3cc(C)c(C)cc3[nH]2)c(I)c1)C(=O)NCC(=O)N[C@H](C(=O)OC)[C@@H](C)O (X3-GIGT-OMe) | 13 | 9 | 6 (≈ 6.97 µM) | 0.602 | 25 (≈ 29.1 µM) | 12.5 (≈ 14.5 µM) | 70.54 | 82.3 | 57.67 | 38.45 | 17 | 12.5 (≈ 14.5 µM) | 25 (≈ 29.1 µM) | 6 (≈ 6.97 µM) | 22 | 12 | 12.5 (≈ 14.5 µM) | 18 | 1.08 | 15 | inhibition zone (IZ) (Trichophyton benhamiae [20]): 9 mm |
| Cc1cc2nc(-c3ccc(O)c(C(=O)N[C@@H](Cc4c[nH]c5ccccc45)C(=O)N[C@@H](C)C(=O)N[C@@H](Cc4ccc(O)cc4)C(=O)O)c3)[nH]c2cc1C | 18 | 12 | 12.5 (≈ 17.8 µM) | 0.224 | 12.5 (≈ 17.8 µM) | 12.5 (≈ 17.8 µM) | 23.98 | 29.19 | 17.02 | 13.25 | 18 | 12.5 (≈ 17.8 µM) | 6 (≈ 8.54 µM) | 6 (≈ 8.54 µM) | 22 | 11 | 6 (≈ 8.54 µM) | 17 | 0.377 | 16 | inhibition zone (IZ) (Trichophyton benhamiae [20]): 15 mm |
| COC(=O)[C@@H]1CCCN1C(=O)[C@@H](NC(=O)[C@H](Cc1ccccc1)NC(=O)c1cc(I)c(-c2nc3cc(C)c(C)cc3[nH]2)c(I)c1)C(C)C | 16 | 10 | 6 (≈ 6.85 µM) | 0.454 | 12.5 (≈ 14.3 µM) | 25 (≈ 28.6 µM) | 45.34 | 50.22 | 33.64 | 29.24 | 16 | 25 (≈ 28.6 µM) | 6 (≈ 6.85 µM) | 12.5 (≈ 14.3 µM) | 22 | 12 | 6 (≈ 6.85 µM) | 14 | 0.672 | 16 | inhibition zone (IZ) (Trichophyton benhamiae [20]): 12 mm |
| COC(=O)CNC(=O)[C@H](CC(C)C)NC(=O)c1ccc(-c2nc3cc(C)c(C)cc3[nH]2)cc1 | 18 | 10 | 6 (≈ 13.3 µM) | 0.472 | 25 (≈ 55.5 µM) | 12.5 (≈ 27.7 µM) | 42.54 | 49.4 | 37.17 | 29.73 | 14 | 12.5 (≈ 27.7 µM) | 6 (≈ 13.3 µM) | 6 (≈ 13.3 µM) | 20 | 9 | 6 (≈ 13.3 µM) | 16 | 0.69 | 10 | inhibition zone (IZ) (Trichophyton benhamiae [20]): 12 mm |
| COC(=O)[C@H](C)NC(=O)[C@@H]1CCCN1C(=O)c1cc(-c2nc3ccc([N+](=O)[O-])cc3[nH]2)ccc1O | 22 | 12 | 12.5 (≈ 26 µM) | 0.438 | 6 (≈ 12.5 µM) | 12.5 (≈ 26 µM) | 35.82 | 43.76 | 31.98 | 27.23 | 18 | 25 (≈ 51.9 µM) | 6 (≈ 12.5 µM) | 6 (≈ 12.5 µM) | 28 | 9 | 6 (≈ 12.5 µM) | 16 | 0.587 | 13 | inhibition zone (IZ) (Trichophyton benhamiae [20]): 17 mm |
| CC[C@H](C)[C@H](NC(=O)CNC(=O)[C@H](Cc1c[nH]c2ccccc12)NC(=O)c1ccc(-c2nc3cc(C)c(C)cc3[nH]2)cc1)C(=O)N[C@@H](C)C(=O)OC (X4-WGIA-OMe) | 19 | 10 | 6 (≈ 8.48 µM) | 0.221 | 6 (≈ 8.48 µM) | 12.5 (≈ 17.7 µM) | 24.1 | 29.57 | 17.22 | 13.59 | 18 | 12.5 (≈ 17.7 µM) | 25 (≈ 35.3 µM) | 6 (≈ 8.48 µM) | 20 | 10 | 25 (≈ 35.3 µM) | 19 | 0.375 | 14 | inhibition zone (IZ) (Trichophyton benhamiae [20]): 9 mm |
| Cc1cc2nc(-c3ccc(C(=O)N[C@@H](CCCNC(=N)N[N+](=O)[O-])C(=O)O)cc3)[nH]c2cc1C | 17 | 10 | 12.5 (≈ 26.7 µM) | 0.302 | 12.5 (≈ 26.7 µM) | 12.5 (≈ 26.7 µM) | 38.12 | 34.96 | 21.51 | 18.38 | 19 | 25 (≈ 53.5 µM) | 12.5 (≈ 26.7 µM) | 6 (≈ 12.8 µM) | 25 | 11 | 12.5 (≈ 26.7 µM) | 16 | 0.438 | 15 | inhibition zone (IZ) (Trichophyton benhamiae [20]): 14 mm |
| Cc1cc2nc(-c3ccc(O)c(C(=O)N[C@@H](C)C(=O)N[C@H](C(=O)N[C@@H](C)C(=O)O)C(C)C)c3)[nH]c2cc1C | 19 | 11 | 6 (≈ 11.5 µM) | 0.42 | 6 (≈ 11.5 µM) | 25 (≈ 47.7 µM) | 36.14 | 41.6 | 29.65 | 25.18 | 17 | 25 (≈ 47.7 µM) | 6 (≈ 11.5 µM) | 6 (≈ 11.5 µM) | 21 | 11 | 6 (≈ 11.5 µM) | 17 | 0.57 | 14 | inhibition zone (IZ) (Trichophyton benhamiae [20]): 15 mm |
| COC(=O)[C@H](C)NC(=O)[C@H](CCCNC(=N)N[N+](=O)[O-])NC(=O)c1cc(-c2nc3cc(C)c(C)cc3[nH]2)ccc1O | 19 | 11 | 6 (≈ 10.6 µM) | 0.279 | 6 (≈ 10.6 µM) | 12.5 (≈ 22 µM) | 28.54 | 32.65 | 20.38 | 17.35 | 17 | 12.5 (≈ 22 µM) | 6 (≈ 10.6 µM) | 6 (≈ 10.6 µM) | 22 | 11 | 12.5 (≈ 22 µM) | 18 | 0.423 | 15 | inhibition zone (IZ) (Trichophyton benhamiae [20]): 10 mm |

— ChEMBL document CHEMBL1146375, “Synthetic studies on novel benzimidazolopeptides with antimicrobial, cytotoxic and anthelmintic potential” (2007)
